The values below come from ChEMBL document CHEMBL1135916, “Design, synthesis, and structure-activity relationship of pyridyl imidazolidinones: a novel class of potent and selective human enterovirus 71 inhibitors” (J Med Chem, 2002).

One data set concerns Enterovirus A71. Put plainly: Inhibition concentration against EV-71. The format is functional, organism-based. The note with it: Enterovirus A.
The nature of data set [1]: (§1) Cytotoxicity against human rhabdomyosarcoma (RD) cells. It counts as functional. Conditions: Homo sapiens, RD.
Data set [2] in a line: as §1. It counts as functional. Put shortly: (§2)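 Test compound at various concentrations added to D551 (human normal skin fibroblast), WI38 (human normal lung fibroblast) or RD cells; incubated 96 h at 37 °C; cells harvested and viable cells counted by trypan blue staining. Triplicate, at least twice.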
Data set [3] in a line: Cytotoxicity against human normal skin fibroblast (D551) cells. The format is cell-based. The note with it: D551 normal skin fibroblast cells. Put shortly: as §2
Data set [4] can be described thus: Selectivity index (RD/EV71) of the compound. It counts as functional.
A short description of data set [5]: Selectivity index (D551/EV71) of the compound. The format is functional.
A short description of data set [6]: Cytotoxicity against human normal skin fibroblast (W138) cells. The format is cell-based. Conditions: W138 normal skin fibroblast cells. In short, it runs like this: as §2
The nature of data set [7]: Selectivity index (W138/EV71) of the compound. It counts as functional.
The next data set has as its system Human alphaherpesvirus 2. Put plainly: Inhibition concentration against herpes simplex virus. It counts as functional, organism-based. In short, it runs like this: (§3)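 Plaque reduction on Vero cell monolayers infected to give about 50-100 plaques per monolayer in virus control; test compound diluted into agar-medium overlay; 96 h at 35 °C, crystal violet staining, plaques counted. […] Triplicate well means, at least two experiments.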

The test system of data set [8] is Enterovirus. The experiment in a line: Inhibition concentration against echovirus 29. The format is functional, organism-based. Put shortly: as §3
Data set [9] relates to Coxsackievirus. The experiment in a line: Inhibition concentration against coxsackie virus A10. It counts as functional, organism-based. In short, it runs like this:
as §3

Data set [10] has as its system Coxsackievirus. The experiment in a line: Inhibition concentration against coxsackie virus A9. It counts as functional, organism-based. In short, it runs like this:
as §3

Data set [11] concerns Coxsackievirus. The experiment in a line: Inhibition concentration against coxsackie virus B1. The format is functional, organism-based. Put shortly: as §3
Data set [12] deals with Coxsackievirus. Put plainly: Inhibition concentration against coxsackie virus B6. The format is functional, organism-based. In short, it runs like this: as §3
Data set [13] has as its system unidentified influenza virus. The experiment in a line: Inhibition concentration against influenza B […]. The format is functional, organism-based. Put shortly: (§4)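 Plaque reduction assay on Vero cell monolayers. Virus was added at a dose giving about 50-100 plaques per monolayer in virus controls. Compound was diluted into the agar-medium overlay, tested up to 25 µM. Plates were incubated 96 h at 35 °C, stained with crystal violet, and plaques counted.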

Data set [14] deals with Coxsackievirus. Put plainly: Inhibition concentration against coxsackie virus B5. The format is functional, organism-based. In short, it runs like this:
as §3

For data set [15], the system named is Coxsackievirus. Put plainly: Inhibition concentration against coxsackie virus A24. It counts as functional, organism-based. Put shortly:
as §3

Data set [16] deals with Enterovirus. The experiment in a line: Inhibition concentration against echovirus 9. It counts as functional, organism-based. In short, it runs like this: as §3
For data set [17], the system named is Enterovirus. The experiment in a line: Inhibition concentration against EV-71 (1743) genotype B. It counts as functional, organism-based. Put shortly:
as §3

The test system of data set [18] is Enterovirus. Put plainly: Inhibition concentration against human rhinovirus 14. The format is functional, organism-based. Put shortly:
as §3

Data set [19] relates to Coxsackievirus. The experiment in a line: Inhibition concentration against coxsackie virus B3. It counts as functional, organism-based. In short, it runs like this: as §3
Data set [20] concerns unidentified influenza virus. The experiment in a line: Inhibition concentration against influenza A (WSN). It counts as functional, organism-based. In short, it runs like this: as §4
The subject of data set [21] is Enterovirus. The experiment in a line: Inhibition Concentration against enterovirus 68. It counts as functional, organism-based. In short, it runs like this:
as §3

For data set [22], the system named is Coxsackievirus. The experiment in a line: Inhibition concentration against coxsackie virus B2. The format is functional, organism-based. Put shortly: as §3
Data set [23] has as its system Coxsackievirus. The experiment in a line: Inhibition concentration against coxsackie virus A16. The format is functional, organism-based. Put shortly: as §3
Data set [24] deals with Enterovirus. Put plainly: Inhibition concentration against EV-71 (2231) genotype C. It counts as functional, organism-based. Put shortly:
as §3

Data set [25] has as its system Enterovirus. Put plainly: Inhibition concentration against EV-71 (2086) genotype C. The format is functional, organism-based. Put shortly:
as §3

In data set [26] the test system is Coxsackievirus. Put plainly: Inhibition concentration against coxsackie virus B4. The format is functional, organism-based. In short, it runs like this:
as §3

Data set [27] has as its system Enterovirus. The experiment in a line: Inhibition concentration against human rhinovirus 2. It counts as functional, organism-based. In short, it runs like this:
as §3

The subject of data set [28] is Enterovirus. The experiment in a line: Inhibition concentration against EV-71 (BrCR) genotype A. The format is functional, organism-based. In short, it runs like this:
as §3

“And” between values parts separate entries of the source, which are not always exact repeats. Identical values can stand only once.

Molecule `O=C1N(CCCCCCOc2ccc(Cl)cc2)CCN1c1ccccc1` displayed an IC50 in the data set on Enterovirus A71 of 10.8 µM. Moreover, the cytotoxic concentration (CC50) in data set [1] was over 25 µM.

Molecule `O=C1N(CCCCCOc2ccc(-c3cccs3)cc2)CCN1c1ccncc1` gave a CC50 in data set [2] of over 25 µM. In the data set with Enterovirus A71, half-maximal inhibition (IC50) was put at 0.58 µM.

Molecule `O=C1N(CCCCCOc2ccc(Cl)cc2)CCN1c1ccncc1` returned a CC50 in data set [2] of over 25 µM. In the data set on Enterovirus A71, the IC50 came out at 1.35 µM.

As for `CC(C)(C)c1ccc(OCCCCCCN2CCN(c3cccnc3)C2=O)cc1`, the IC50 with Enterovirus A71 is over 25 µM. The molecule also returned a CC50 in data set [1] of over 25 µM.

`O=C1N(CCCCCCOc2ccc(Cl)cc2)CCN1c1ccncc1` yielded an IC50 with Enterovirus A71 of 1.5 µM. In addition, the cytotoxic concentration (CC50) in data set [1] was over 25 µM.

For `O=C1N(CCCCCCOc2ccc(C(F)(F)F)cc2)CCN1c1ccccc1`, half-maximal inhibition with Enterovirus A71 (IC50) was put at 12 µM. Besides, the CC50 in [1] is over 25 µM.

As to `O=C1N(CCCCCCCOc2ccc(Br)cc2)CCN1c1ccncn1`, in the data set with Enterovirus A71, the 50% inhibitory concentration (IC50) is over 25 µM. Further, in data set [1], the CC50 is over 25 µM.

Turning to `O=C1N(CCCCCCCOc2ccc(Cl)cc2)CCN1c1cccnc1`, the IC50 in the data set on Enterovirus A71 turned out to be 1.43 µM. In data set [1], this molecule displayed a CC50 of over 25 µM.

In the data set with Enterovirus A71, `O=C1N(CCCCCCOc2ccc(-c3ccoc3)cc2)CCN1c1ccncc1` returned an IC50 of 0.58 µM. Also, the CC50 in [1] is over 25 µM.

In turn, `O=C1N(CCCCCCOc2ccc(Br)cc2)CCN1c1cccnc1` registered an IC50 in the data set on Enterovirus A71 of 2.07 µM. The molecule also registered a CC50 in [1] of over 25 µM.

Molecule `O=C1N(CCCCCCOc2ccc(F)cc2)CCN1c1ccncc1` returned a CC50 in [2] of over 25 µM. The molecule also yielded an IC50 with Enterovirus A71 of 3.01 µM.

Molecule `O=C1N(CCCCCCOc2ccc(Cl)cc2)CCN1c1ccncn1` yielded an IC50 in the data set on Enterovirus A71 of over 25 µM. Further, in data set [1], the CC50 was over 25 µM.

Take `COc1ccc(-c2ccc(OCCCCCN3CCN(c4ccncc4)C3=O)cc2)cc1`: the CC50 in [3] is over 100 µM; in [1] it was over 25 µM; in data set [6] it was over 100 µM. Besides, the Selectivity index in data set [4] is over 74; in data set [5], over 294; in data set [7] it was over 294. Besides, 0.34 µM corresponded to half-maximal inhibition in the data set on Enterovirus A71 (IC50).

As for `O=C1N(CCCCCOc2ccc(-c3ccc(Br)cc3)cc2)CCN1c1ccncc1`, the values for the CC50 in data set [3], in data set [1] and in [6] were over 100 µM, over 25 µM and over 100 µM, respectively. In addition, the Selectivity index is over 179 in [4], over 714 in [5] and over 714 in [7]. The molecule further registered an IC50 in the data set on Enterovirus A71 of 0.14 µM.

Turning to `COc1ccc(OCCCCCCN2CCN(c3ccncc3)C2=O)c(Cl)c1`, in the data set on Enterovirus A71, the IC50 was over 25 µM. In data set [1], the CC50 is over 25 µM.

With `N#Cc1ccc(OCCCCCCN2CCN(c3ccncc3)C2=O)cc1`, in the data set on Enterovirus A71, the IC50 is over 0.39 µM. In addition, the CC50 in data set [1] came to 0.39 µM.

In turn, `O=C1N(CCCCCCOc2ccc(C(F)(F)F)cc2)CCN1c1ccncn1` registered an IC50 with Enterovirus A71 of over 25 µM. In data set [1], this molecule yielded a CC50 of over 25 µM.

Consider `O=C1N(CCCCCOc2ccc(-c3ccc([N+](=O)[O-])cc3)cc2)CCN1c1ccncc1` [listing 1 of 2 here], for which the Selectivity index in data set [4] is over 76; in [5], > 169 and 200; in [7], > 169 and 212.

`O=C1N(CCCCCCCOc2ccc(Cl)cc2)CCN1c1ccncc1` gave an IC50 in the data set with Enterovirus A71 of 0.66 µM. The molecule further came in with a CC50 in data set [1] of over 25 µM.

On to `O=C1N(CCCCCCOc2cccc(Br)c2)CCN1c1ccncc1`, for which, in the data set with Enterovirus A71, the IC50 is over 25 µM. The same molecule came in with a CC50 in data set [1] of over 25 µM.

For `N#Cc1ccc(-c2ccc(OCCCCCN3CCN(c4ccncc4)C3=O)cc2)cc1`, in the data set on Enterovirus A71, the IC50 was 2.66 µM. The molecule further registered a CC50 in [1] of over 25 µM.

Turning to `O=C1N(CCCCCCOc2ccc(C(F)(F)F)cc2)CCN1c1ccnc(Cl)c1`, the IC50 in the data set on Enterovirus A71 was over 25 µM. The molecule further registered a CC50 in data set [1] of over 25 µM.

Consider `O=C1N(CCCCCOc2ccc(-c3ccc([N+](=O)[O-])cc3)cc2)CCN1c1ccncc1` [listing 2 of 2 here], for which the CC50 is over 100 µM in data set [3], over 25 µM in [1] and over 100 µM in data set [6]. In addition, in the data set on Enterovirus A71, half-maximal inhibition (IC50) required 0.59 µM.

Turning to `O=C1N(CCCCCCOc2ccc(C(F)(F)F)cc2)CCN1c1ccncc1`, the CC50 in [3] was 55 µM; in data set [1], over 25 µM; in data set [6], 36 µM. The IC50 in the data set with Human alphaherpesvirus 2 is over 25 µM; in the data set on Enterovirus [8], over 25 µM; in the data set on Coxsackievirus [9], 15.7 µM; with Coxsackievirus [10] it was 1.44 µM; in the data set with Enterovirus A71 it was 0.58 µM; with Coxsackievirus [11], 5.6 µM. For the same molecule, the IC50 is over 25 µM in the data set on Coxsackievirus [12]; over 25 µM in data set [13]; over 25 µM in the data set with Coxsackievirus [14]; 0.47 µM with Coxsackievirus [15]; 2.61 µM with Enterovirus [16]; 0.75 µM with Enterovirus [17]. Further, the IC50 was over 12.5 µM with Enterovirus [18]; over 25 µM in the data set with Coxsackievirus [19]; over 25 µM in data set [20]; 4.67 µM with Enterovirus [21]; over 25 µM in the data set on Coxsackievirus [22]; over 25 µM in the data set on Coxsackievirus [23]. For the same molecule, the IC50 in the data set on Enterovirus [24] is 1.35 µM; in the data set on Enterovirus [25], 0.51 µM; in the data set with Coxsackievirus [26], over 25 µM; in the data set on Enterovirus [27], over 25 µM; in the data set on Enterovirus [28] it was 1.37 µM. Further, the Selectivity index is over 43 in data set [4], 108 in [5] and 71 in [7].

As to `O=C1N(CCCCCOc2ccc(C(F)(F)F)cc2)CCN1c1ccncn1`, in the data set on Enterovirus A71, the IC50 is over 25 µM. In [1], this molecule yielded a 50% cytotoxic concentration (CC50) of over 25 µM.

As usually defined, the IC50 is the concentration at which inhibition is half-maximal. Low readings indicate higher potency, high ones lower potency. For orientation: CC50 means the concentration at which the toxic effect on the cells reaches its halfway point. High values mean better tolerance by the cells, low ones harm at low concentration.
